Source: ChEMBL document CHEMBL3632544, “Acyl dihydropyrazolo[1,5-a]pyrimidinones as metabotropic glutamate receptor 5 positive allosteric modulators” (Bioorg Med Chem Lett, 2015)
In brackets after ≈: the same amount, converted by molar mass.

Experiments:
Rattus norvegicus [1] = assay: Toxicity in Sprague-Dawley rat assessed as alteration in behavior across 30 distinct autonomic and somatomotor endpoints at 30 mg/kg, po; format: organism-based; settings: in vivo
Method in brief: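 Modified Irwin screen in rats given a single 30 mg/kg oral dose; 30 autonomic and somatomotor endpoints scored for behavioral change; brain concentration sampled 1.0 h post-dose.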

[2] = Cmax in dog at 1 mg/kg, iv and 5 mg/kg, po; format: ADME, organism-based, Canis lupus familiaris; settings: in vivo
[3] = biological target: Metabotropic glutamate receptor 1 (Homo sapiens, UniProt Q13255); assay: Positive allosteric modulation of mGlu1 receptor (unknown origin) relative to control
[4] = Plasma clearance in dog at 1 mg/kg, iv and 5 mg/kg, po; format: ADME, organism-based, Canis lupus familiaris
[5] = biological target: Metabotropic glutamate receptor 6 (Homo sapiens, UniProt O15303); assay: Positive allosteric modulation of mGlu6 receptor (unknown origin) relative to control
Sequence of Metabotropic glutamate receptor 6 (O15303 whole entry): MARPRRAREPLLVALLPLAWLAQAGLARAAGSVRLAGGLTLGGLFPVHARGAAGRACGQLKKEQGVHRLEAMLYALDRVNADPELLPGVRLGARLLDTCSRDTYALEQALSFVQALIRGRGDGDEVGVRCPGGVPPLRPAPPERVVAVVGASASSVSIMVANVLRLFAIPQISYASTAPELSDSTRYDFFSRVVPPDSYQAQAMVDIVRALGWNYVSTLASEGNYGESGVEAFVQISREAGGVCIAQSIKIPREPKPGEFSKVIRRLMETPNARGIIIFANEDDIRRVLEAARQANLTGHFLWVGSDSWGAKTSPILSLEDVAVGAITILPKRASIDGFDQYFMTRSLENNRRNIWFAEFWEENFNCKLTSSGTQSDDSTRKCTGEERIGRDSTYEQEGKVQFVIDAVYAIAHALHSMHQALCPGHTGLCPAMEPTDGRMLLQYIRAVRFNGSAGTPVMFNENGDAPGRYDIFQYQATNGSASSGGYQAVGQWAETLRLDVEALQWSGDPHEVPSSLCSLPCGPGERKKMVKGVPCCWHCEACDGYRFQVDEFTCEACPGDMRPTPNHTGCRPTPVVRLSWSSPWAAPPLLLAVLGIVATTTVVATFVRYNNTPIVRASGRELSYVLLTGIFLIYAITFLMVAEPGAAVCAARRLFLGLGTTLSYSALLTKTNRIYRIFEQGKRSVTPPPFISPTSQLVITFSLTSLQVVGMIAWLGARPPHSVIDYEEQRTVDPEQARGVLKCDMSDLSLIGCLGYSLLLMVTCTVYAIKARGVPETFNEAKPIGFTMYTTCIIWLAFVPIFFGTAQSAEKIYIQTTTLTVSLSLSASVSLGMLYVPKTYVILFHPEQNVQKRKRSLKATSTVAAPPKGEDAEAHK

[6] = biological target: Metabotropic glutamate receptor 5 (Rattus norvegicus) (UniProt P31424); assay: Positive allosteric modulation of rat mGlu5 assessed as calcium mobilization by cell-based assay relative to glutamate; format: functional
Sequence of Metabotropic glutamate receptor 5 (Rattus norvegicus) (P31424 21-1203 limits assumed): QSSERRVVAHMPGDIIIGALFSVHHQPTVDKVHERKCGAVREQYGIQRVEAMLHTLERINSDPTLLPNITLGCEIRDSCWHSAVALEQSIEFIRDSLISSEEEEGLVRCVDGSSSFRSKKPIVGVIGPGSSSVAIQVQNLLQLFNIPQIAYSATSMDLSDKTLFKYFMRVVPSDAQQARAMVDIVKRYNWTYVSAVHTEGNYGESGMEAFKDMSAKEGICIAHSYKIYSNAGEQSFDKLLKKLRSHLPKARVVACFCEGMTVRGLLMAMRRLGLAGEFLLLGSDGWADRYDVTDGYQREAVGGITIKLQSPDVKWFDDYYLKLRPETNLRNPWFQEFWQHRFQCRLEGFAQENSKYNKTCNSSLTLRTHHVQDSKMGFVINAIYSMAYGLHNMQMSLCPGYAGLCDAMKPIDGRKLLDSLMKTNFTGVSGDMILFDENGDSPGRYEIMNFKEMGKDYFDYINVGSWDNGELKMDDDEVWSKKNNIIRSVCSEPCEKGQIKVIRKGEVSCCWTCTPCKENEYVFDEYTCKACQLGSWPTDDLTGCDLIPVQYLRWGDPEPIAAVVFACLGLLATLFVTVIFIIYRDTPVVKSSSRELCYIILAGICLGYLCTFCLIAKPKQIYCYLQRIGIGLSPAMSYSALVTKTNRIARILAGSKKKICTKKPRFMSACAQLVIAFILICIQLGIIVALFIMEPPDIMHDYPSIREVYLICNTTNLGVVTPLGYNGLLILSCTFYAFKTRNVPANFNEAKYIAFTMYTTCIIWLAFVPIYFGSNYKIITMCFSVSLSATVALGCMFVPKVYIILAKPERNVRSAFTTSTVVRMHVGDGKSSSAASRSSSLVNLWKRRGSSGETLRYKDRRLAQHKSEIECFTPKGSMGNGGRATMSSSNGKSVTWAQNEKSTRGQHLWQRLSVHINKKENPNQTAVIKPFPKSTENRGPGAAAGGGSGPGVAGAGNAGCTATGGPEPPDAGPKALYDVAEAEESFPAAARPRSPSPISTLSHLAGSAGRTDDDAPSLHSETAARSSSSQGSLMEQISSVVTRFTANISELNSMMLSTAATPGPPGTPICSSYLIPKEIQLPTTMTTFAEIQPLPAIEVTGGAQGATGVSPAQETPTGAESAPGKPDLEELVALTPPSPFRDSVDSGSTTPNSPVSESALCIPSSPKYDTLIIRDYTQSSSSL

[7] = Volume of distribution at steady state in Sprague-Dawley rat at 2.5 mg/kg, iv and 10 mg/kg, po; format: ADME, organism-based; settings: in vivo, read-out: Vdss
Rattus norvegicus [8] = assay: Inhibition of amphetamine-induced hyperlocomotion in oral-dosed Sprague-Dawley rat assessed as reversal of amphtamine-induced effect drug administered 20 mins prior to 1 mg/kg amphetamine challenge; format: functional; settings: read-out: MED
Method in brief: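 Male Sprague-Dawley rats received a single oral screening dose of 10 mg/kg; full dose-response studies were also run (n = 8/group). Readout is % reversal of amphetamine-induced locomotion relative to vehicle control. Terminal brain and plasma levels were sampled at T90.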

Cytochrome P450 2C9 = Cytochrome P450 2C9 (Homo sapiens, UniProt P11712); assay: Inhibition of CYP2C9 (unknown origin); format: ADME
Sequence of Cytochrome P450 2C9 (P11712 whole entry): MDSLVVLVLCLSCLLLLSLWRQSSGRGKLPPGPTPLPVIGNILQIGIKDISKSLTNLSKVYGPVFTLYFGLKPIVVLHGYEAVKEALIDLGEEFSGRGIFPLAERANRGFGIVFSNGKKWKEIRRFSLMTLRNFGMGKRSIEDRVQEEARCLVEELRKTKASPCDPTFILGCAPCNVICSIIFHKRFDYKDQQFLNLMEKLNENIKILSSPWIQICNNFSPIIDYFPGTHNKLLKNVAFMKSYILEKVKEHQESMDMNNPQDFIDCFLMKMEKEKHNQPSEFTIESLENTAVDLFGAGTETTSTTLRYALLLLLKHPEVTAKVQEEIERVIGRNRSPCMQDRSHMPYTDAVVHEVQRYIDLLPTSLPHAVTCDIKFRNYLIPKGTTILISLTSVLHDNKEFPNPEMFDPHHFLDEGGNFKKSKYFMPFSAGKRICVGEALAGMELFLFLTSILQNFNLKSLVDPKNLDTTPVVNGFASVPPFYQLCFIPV

[9] = biological target: Metabotropic glutamate receptor 5 (Rattus norvegicus, UniProt P31424); assay: Positive allosteric modulation of rat mGlu5 assessed as calcium mobilization by cell-based assay; format: functional
Plasma [10] = assay: Stability in rat plasma after 4 hrs; format: ADME, cell-free
Method in brief: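 Compound incubated in rat plasma at 37 °C for 4 h; stability assessed.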

[11] = Stability in beta cyclodextrin at pH 6 upto 5 days; format: physicochemical; settings: buffer, pH 6, 120 h
Method in brief: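 Stability of the compound formulated at 4 mg/mL in 20% β-cyclodextrin vehicle, pH 6, monitored for up to five days; percent decomposition of the amide determined.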

Brain [12] = assay: Fraction unbound in rat brain; format: ADME, tissue-based
Method in brief: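 Rat brain unbound fraction obtained from a brain homogenate binding assay.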

Cytochrome P450 2D6 = Cytochrome P450 2D6 (Homo sapiens, UniProt P10635); assay: Inhibition of CYP2D6 (unknown origin); format: ADME
Rattus norvegicus [13] = assay: Toxicity in Sprague-Dawley rat assessed as decreased motor coordination at 56.6 mg/kg, po; format: organism-based; settings: in vivo
Method in brief: (§1)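 Rats dosed orally at 56.6 mg/kg and observed over 6.0 h. Behavior scored on a modified Racine scale, including motor activity and coordination. Brain concentration measured.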

[14] = AUC (0 to 8 hrs) in Sprague-Dawley rat plasma at 2.5 mg/kg, iv and 10 mg/kg, po; format: ADME, organism-based
Method in brief: (§2)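 Discrete PK in male Sprague-Dawley rats. Oral arm: 10 mg/kg PO in 20% β-CD at 1 mg/mL. Plasma sampled to 8 h, giving Cmax, Tmax and AUC0-8h. Absolute oral bioavailability derived against the IV arm.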

Rattus norvegicus [15] = assay: Toxicity in Sprague-Dawley rat assessed as decreased motor activity at 56.6 mg/kg, po; format: organism-based; settings: in vivo; method in brief: as §1
Cytochrome P450 1A2 = biological target: T1, Cytochrome P450 1A2 (Homo sapiens, UniProt P05177); assay: Inhibition of CYP1A2 (unknown origin); format: ADME
T1 sequence (P05177 whole entry): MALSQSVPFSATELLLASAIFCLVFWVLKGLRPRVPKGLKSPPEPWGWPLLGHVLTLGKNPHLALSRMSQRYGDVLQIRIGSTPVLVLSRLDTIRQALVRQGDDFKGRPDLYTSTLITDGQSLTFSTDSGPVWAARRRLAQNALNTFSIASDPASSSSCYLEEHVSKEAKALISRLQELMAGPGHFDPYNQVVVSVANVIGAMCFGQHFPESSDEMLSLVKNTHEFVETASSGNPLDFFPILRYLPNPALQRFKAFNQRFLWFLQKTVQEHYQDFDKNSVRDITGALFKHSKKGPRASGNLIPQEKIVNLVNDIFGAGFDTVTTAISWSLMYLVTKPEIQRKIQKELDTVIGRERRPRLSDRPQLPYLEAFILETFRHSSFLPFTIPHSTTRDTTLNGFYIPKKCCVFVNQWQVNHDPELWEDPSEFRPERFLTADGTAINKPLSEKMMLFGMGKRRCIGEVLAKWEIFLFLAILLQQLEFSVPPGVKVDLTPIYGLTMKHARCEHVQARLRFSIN

[16] = Elimination half life in dog at 1 mg/kg, iv and 5 mg/kg, po; format: ADME, organism-based, Canis lupus familiaris; settings: in vivo
Brain [17] = assay: Drug concentration in Sprague-Dawley rat brain at 56.6 mg/kg, po; format: ADME, organism-based; settings: in vivo, read-out: Drug uptake
[18] = Stability in simulated gastric fluid for 1 hr; format: physicochemical; settings: simulated gi fluid
Method in brief: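 Incubation in simulated gastric fluid at 37 °C for 1 h; decomposition of the external amide assessed.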

[19] = Elimination half life in Sprague-Dawley rat at 2.5 mg/kg, iv and 10 mg/kg, po; format: ADME, organism-based; settings: in vivo, read-out: beta t1/2 (converted); method in brief: as §2
Plasma [20] = assay: Fraction unbound in human plasma; format: ADME, cell-free
Method in brief: (§3)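 Plasma protein binding measured in human and rat plasma; readout is fraction unbound.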

[21] = biological target: Metabotropic glutamate receptor 3 (Homo sapiens, UniProt Q14832); assay: Positive allosteric modulation of mGlu3 receptor (unknown origin) relative to control
[22] = Plasma clearance in Sprague-Dawley rat at 0.2 mg/kg, iv; format: ADME, organism-based
Plasma [23] = assay: Fraction unbound in rat plasma; format: ADME, cell-free; method in brief: as §3
[24] = Plasma clearance in Sprague-Dawley rat at 2.5 mg/kg, iv and 10 mg/kg, po; format: ADME, organism-based
[25] = Volume of distribution at steady state in dog at 1 mg/kg, iv and 5 mg/kg, po; format: ADME, organism-based, Canis lupus familiaris; settings: in vivo, read-out: Vdss
Rattus norvegicus [26] = assay: Cmax in Sprague-Dawley rat at 2.5 mg/kg, iv and 10 mg/kg, po; format: ADME, organism-based; settings: in vivo; method in brief: as §2
Rattus norvegicus [27] = assay: Oral bioavailability in Sprague-Dawley rat at 10 mg/kg; format: ADME, organism-based; settings: in vivo
Method in brief: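 Male Sprague-Dawley rats were dosed orally at 10 mg/kg in 20% β-CD (1 mg/mL) and sampled over 8 h. Cmax, Tmax and AUC0-8h were determined, and absolute %F was calculated against a discrete IV study.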

Cytochrome P450 3A4 = Cytochrome P450 3A4 (Homo sapiens, UniProt P08684); assay: Inhibition of CYP3A4 (unknown origin); format: ADME
Sequence of Cytochrome P450 3A4 (P08684 whole entry): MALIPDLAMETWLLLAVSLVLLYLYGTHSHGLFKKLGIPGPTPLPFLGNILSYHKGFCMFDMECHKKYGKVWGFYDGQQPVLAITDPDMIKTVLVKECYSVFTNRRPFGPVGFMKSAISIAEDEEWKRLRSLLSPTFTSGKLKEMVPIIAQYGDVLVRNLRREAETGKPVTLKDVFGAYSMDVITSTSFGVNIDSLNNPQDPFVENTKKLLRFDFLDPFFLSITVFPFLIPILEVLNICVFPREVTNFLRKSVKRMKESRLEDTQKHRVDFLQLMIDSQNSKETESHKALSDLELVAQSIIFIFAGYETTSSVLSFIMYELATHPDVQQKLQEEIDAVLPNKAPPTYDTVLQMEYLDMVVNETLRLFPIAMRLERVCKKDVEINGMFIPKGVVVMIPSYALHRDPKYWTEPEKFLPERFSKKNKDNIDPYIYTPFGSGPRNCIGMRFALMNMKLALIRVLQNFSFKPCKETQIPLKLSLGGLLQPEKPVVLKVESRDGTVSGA

[28] = biological target: Metabotropic glutamate receptor 5 (Rattus norvegicus) (UniProt P31424); assay: Positive allosteric modulation of mGlu5 in rat astrocytes relative to glutamate; format: cell-based
[29] = biological target: T2, Metabotropic glutamate receptor 5 (Homo sapiens, UniProt P41594); assay: Positive allosteric modulation of human mGlu5 expressed in HEK293 cells assessed as calcium mobilization; format: functional, cell-based; settings: read-out: EC50
Method in brief: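 Calcium mobilization read-out in HEK293 cells stably expressing human mGlu5; PAM EC50 and efficacy as % of maximal glutamate response. Mean±SEM of three or more independent determinations, each in triplicate.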

[30] = biological target: Metabotropic glutamate receptor 7 (Homo sapiens, UniProt Q14831); assay: Positive allosteric modulation of mGlu7 receptor (unknown origin) relative to control
[31] = biological target: Metabotropic glutamate receptor 4 (Homo sapiens, UniProt Q14833); assay: Positive allosteric modulation of mGlu4 receptor (unknown origin) relative to control
Sequence of Metabotropic glutamate receptor 4 (Q14833 whole entry): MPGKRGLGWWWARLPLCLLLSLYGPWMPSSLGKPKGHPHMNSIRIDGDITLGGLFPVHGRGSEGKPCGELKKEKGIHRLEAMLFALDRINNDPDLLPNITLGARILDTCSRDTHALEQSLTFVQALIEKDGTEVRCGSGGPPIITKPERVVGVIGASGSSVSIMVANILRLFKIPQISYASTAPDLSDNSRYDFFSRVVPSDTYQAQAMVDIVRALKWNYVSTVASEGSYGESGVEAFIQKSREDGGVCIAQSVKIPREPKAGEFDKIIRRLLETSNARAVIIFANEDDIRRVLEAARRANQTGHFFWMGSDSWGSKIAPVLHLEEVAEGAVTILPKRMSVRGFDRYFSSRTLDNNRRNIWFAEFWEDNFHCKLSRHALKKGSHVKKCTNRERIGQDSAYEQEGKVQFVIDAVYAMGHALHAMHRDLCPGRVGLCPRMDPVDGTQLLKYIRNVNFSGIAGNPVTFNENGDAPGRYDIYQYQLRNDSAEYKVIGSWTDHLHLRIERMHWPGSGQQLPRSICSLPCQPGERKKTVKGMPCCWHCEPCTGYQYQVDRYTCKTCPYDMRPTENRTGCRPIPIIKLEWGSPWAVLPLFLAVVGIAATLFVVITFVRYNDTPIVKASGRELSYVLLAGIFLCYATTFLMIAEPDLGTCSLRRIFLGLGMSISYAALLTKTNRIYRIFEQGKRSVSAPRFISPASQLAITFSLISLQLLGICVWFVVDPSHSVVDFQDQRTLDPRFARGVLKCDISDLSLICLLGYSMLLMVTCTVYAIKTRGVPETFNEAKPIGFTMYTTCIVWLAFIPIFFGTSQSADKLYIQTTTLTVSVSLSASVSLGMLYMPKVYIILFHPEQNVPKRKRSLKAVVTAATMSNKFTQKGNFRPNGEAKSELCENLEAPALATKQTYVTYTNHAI

[32] = biological target: Metabotropic glutamate receptor 8 (Homo sapiens, UniProt O00222); assay: Positive allosteric modulation of mGlu8 receptor (unknown origin) relative to control
[33] = Drug concentration in Sprague-Dawley rat brain at 30 mg/kg, po after 1 hr; format: ADME, organism-based; settings: read-out: Drug uptake
Method in brief: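 Rat modified Irwin study: single 30 mg/kg PO dose, with behaviour scored across 30 autonomic and somatomotor endpoints. Brain concentration measured 1.0 h post-dose. Unbound brain level estimated.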

[34] = Oral bioavailability in dog at 5 mg/kg; format: ADME, organism-based, Canis lupus familiaris; settings: in vivo
[35] = biological target: Metabotropic glutamate receptor 2 (Homo sapiens, UniProt Q14416); assay: Positive allosteric modulation of mGlu2 receptor (unknown origin) relative to control
Sequence of Metabotropic glutamate receptor 2 (Q14416 whole entry): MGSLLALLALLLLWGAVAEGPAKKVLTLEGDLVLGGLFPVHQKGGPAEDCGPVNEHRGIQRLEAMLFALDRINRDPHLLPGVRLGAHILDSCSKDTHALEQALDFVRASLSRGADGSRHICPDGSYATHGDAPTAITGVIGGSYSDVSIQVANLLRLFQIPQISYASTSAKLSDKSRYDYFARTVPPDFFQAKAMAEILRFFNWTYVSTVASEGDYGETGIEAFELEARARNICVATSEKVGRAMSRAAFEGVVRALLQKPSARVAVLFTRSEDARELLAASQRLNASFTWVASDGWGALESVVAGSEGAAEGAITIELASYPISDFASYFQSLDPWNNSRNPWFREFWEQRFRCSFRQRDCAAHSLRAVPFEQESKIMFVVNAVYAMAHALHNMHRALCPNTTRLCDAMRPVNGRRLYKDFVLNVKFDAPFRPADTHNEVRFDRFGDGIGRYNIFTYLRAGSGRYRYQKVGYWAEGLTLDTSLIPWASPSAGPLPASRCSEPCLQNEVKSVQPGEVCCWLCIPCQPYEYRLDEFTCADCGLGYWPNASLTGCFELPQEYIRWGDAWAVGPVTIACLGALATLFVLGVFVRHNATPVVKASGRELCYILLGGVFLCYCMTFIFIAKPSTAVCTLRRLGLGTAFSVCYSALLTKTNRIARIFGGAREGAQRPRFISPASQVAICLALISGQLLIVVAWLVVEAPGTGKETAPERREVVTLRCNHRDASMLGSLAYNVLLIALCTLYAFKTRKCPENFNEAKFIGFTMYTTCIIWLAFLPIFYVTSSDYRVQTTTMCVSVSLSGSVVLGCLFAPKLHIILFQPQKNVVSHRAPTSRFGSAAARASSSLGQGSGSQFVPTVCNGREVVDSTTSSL

[36] = Solubility in simulated gastric fluid; format: ADME; settings: simulated gi fluid
Method in brief: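 Solubility measured in simulated gastric fluid at 37 °C over 1 h; compound stability was assessed in parallel.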

[37] = AUC in dog plasma at 1 mg/kg, iv and 5 mg/kg, po; format: ADME, organism-based, Canis lupus familiaris
[38] = biological target: T2, Metabotropic glutamate receptor 5; assay: Positive allosteric modulation of human mGlu5 expressed in HEK293 cells assessed as calcium mobilization relative to glutamate; format: functional, cell-based
Method in brief: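 Calcium mobilization in HEK293 cells expressing human mGlu5, reported as EC50 and % Glu Max. Mean±SEM of three or more independent determinations, each run in triplicate.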

In the case of `CC(=O)N1CCCn2nc(COc3ccccc3)cc21`, the Activity (Rattus norvegicus [1]) is reported as “Non-toxic”, the Cmax [2] is reported as under 0.1 µM and the EC50 [3] is reported as over 10 µM. It also gave a clearance [4] of 37 mL/min/kg, an EC50 [5] of over 10 µM and a %max [6] of 65%. It also gave a Vd [7] of 3.9 L/kg, a minimal effective dose (Rattus norvegicus [8]) of 3 mg/kg and an IC50 (Cytochrome P450 2C9) of over 30 µM. For the same molecule, the EC50 [9] was 0.06 µM, the Stability (Plasma [10]) was “Stable” and the Stability [11] was “Stable”. The Fu (Brain [12]) was 0.51, the IC50 (Cytochrome P450 2D6) was over 30 µM and the Activity (Rattus norvegicus [13]) was “Toxic”. The AUC(0-t) [14] was 3.3 µM·h, the Activity (Rattus norvegicus [15]) was “Toxic” and the IC50 (Cytochrome P450 1A2) was over 30 µM. For the same molecule, the half-life [16] was under 0.5 h, the concentration (Brain [17]) was 113 µM and the Stability [18] was “Stable”. For the same molecule, the half-life [19] was 6.5 h, the Fu (Plasma [20]) was 0.26 and the EC50 [21] was over 10 µM. It also gave a clearance [22] of 118 mL/min/kg, a Fu (Plasma [23]) of 0.37 and a clearance [24] of 54 mL/min/kg. It also gave a Vd [25] of 1.1 L/kg, a Cmax (Rattus norvegicus [26]) of 2.5 µM and an F (Rattus norvegicus [27]) of 29%. It also gave an IC50 (Cytochrome P450 3A4) of over 30 µM, a %max [28] of 57% and an EC50 [29] of 0.36 µM. It also gave an EC50 [30] of over 10 µM, an EC50 [31] of over 10 µM and an EC50 [32] of over 10 µM. For the same molecule, the concentration at 1 h [33] was 71 µM, the bioavailability [34] was under 5% and the EC50 [35] was over 10 µM. The solubility [36] was 315 µg/mL (≈ 1160 µM), the AUC [37] was 0.1 µM·h and the %max [38] was 65%.
